# Sampled rows, rich in hits. Any-hit rate of the full collection: about 1.2%.
# M1 ag parental: M1 agonist counterscreen hit in parental CHO-K1 cells; activation, % at 3 µM; Fluo-8 calcium fluorescence; scaled to maximal ATP response, vehicle zero; AID 602248; 360,000 tested, 0.48% active; in the data active = activation above about 15%;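 note: untransfected CHO-K1 host cells lacking M1 receptor as counterscreen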
# CHO-K1 Ca antag: nonselective inhibitor or artifact in parental CHO-K1 cells. ATP-induced calcium, Fluo-8 fluorescence. 360,000 tested, 0.6% active. inhibition, % at 3 µM. AID 602250;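 active = inhibition above a per-plate cutoff, the plate's mean sample inhibition plus 3 SD, cut at about 24% in these data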;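 note: 0% = DMSO plus EC80 ATP and 100% = DMSO alone without ATP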
# CHO-K1 Ca PAM: nonselective activator or artifact in parental CHO-K1 calcium assay | ATP EC20, Fluo-8 calcium fluorescence; 0% at ATP EC20, 100% at ATP max | activation, % at 3 µM | 360,000 tested, 0.02% active;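 active = activation above the run cutoff, the mean activation of all test compounds plus 3 SD, cut at about 40% in these data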;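 note: peak over basal fluorescence ratio in a 140 s read after ATP addition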
# TRPML3 ag: activates the human TRPML3 channel | Q8TDD5 | HEK293 TRPML3-YFP, Fluo-8 calcium fluorescence; 100% = the carbachol control signal | activation, % at 3 µM | 220,000 tested, 0.29% active;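 active = activation above its plate's cutoff, the mean activation of the plate's test wells plus 3 SD, cut at about 12% in these data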;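 note: 0% = DMSO only wells and 100% = carbachol wells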
# Target sequence (Q8TDD5 whole entry, looked up): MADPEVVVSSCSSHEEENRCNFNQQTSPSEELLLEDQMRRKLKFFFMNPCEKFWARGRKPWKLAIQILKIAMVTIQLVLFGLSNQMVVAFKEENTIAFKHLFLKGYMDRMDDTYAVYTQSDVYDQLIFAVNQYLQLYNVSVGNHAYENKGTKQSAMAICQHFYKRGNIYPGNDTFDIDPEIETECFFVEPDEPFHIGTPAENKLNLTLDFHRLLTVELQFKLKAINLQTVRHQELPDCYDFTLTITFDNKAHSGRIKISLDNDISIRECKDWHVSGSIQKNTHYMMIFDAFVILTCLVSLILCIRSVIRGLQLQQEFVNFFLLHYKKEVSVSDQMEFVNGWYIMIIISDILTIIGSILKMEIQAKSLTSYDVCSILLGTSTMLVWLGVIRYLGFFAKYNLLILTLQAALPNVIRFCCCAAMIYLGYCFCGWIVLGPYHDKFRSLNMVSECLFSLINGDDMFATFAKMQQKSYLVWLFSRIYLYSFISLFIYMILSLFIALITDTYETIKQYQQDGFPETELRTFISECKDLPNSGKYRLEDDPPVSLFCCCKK
#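 Material: TRPML3-YFP stable HEK293 cells | Dosing: One concentration, 3 µM nominal, 0.3% DMSO | Timing: 125 s total fluorescence read per well | Technique: Fluo-8 calcium dye fluorescence, ex 470-495, em 515-575 nm | Measure: Percent activation from peak-to-basal fluorescence ratio, scaled between DMSO and carbachol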
# TRPN1 ag: zebrafish TRPN1 (NompC) channel agonism; HEK293 zebrafish TRPN1-YFP, Fluo-8 calcium fluorescence; 100% = response to 87 µM carbachol; activation, % at 3 µM; 220,000 tested, 0.18% active;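 active = activation above its plate's cutoff, the mean activation of test wells on that plate plus 3 SD, cut at about 19% in these data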;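 note: 0% = DMSO alone and 100% = 87 µM carbachol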
#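 Material: zebrafish TRPN1-YFP in HEK293 cells; Doses: single test compound dose, 3 µM nominal, 0.3% DMSO; Timing: dye loading 1 h at 37 °C, then 30 min room temperature; Technique: intracellular calcium fluorescence with Fluo-8; Benchmarks: high carbachol 87 µM, low DMSO alone.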
# Starred values were filed as active, the others as inactive; . = no result shown.
SMILES,M1 ag parental,CHO-K1 Ca antag,CHO-K1 Ca PAM,TRPML3 ag,TRPN1 ag
O=C(CNC(=O)c1ccccc1)N/N=C/c1cccs1,1,-4,9,1,0
CCN(CC)c1ccc2cc(C=O)c(=O)oc2c1,26*,11,-5,19*,39*
O=C(O)C1CCN(C(=O)CSc2nc3ccccc3s2)CC1,0,5,-9,0,-1
Oc1ccc(-c2n[nH]c(C(F)(F)F)c2-c2ccccc2)c(O)c1,8,28*,-4,0,0
CCOC(=O)C1=C[C@@H](C(C)(C)C)N(S(=O)(=O)c2ccc(C)cc2)[C@H]1c1ccccc1Cl,1,24*,-5,.,.
CCOc1ccccc1/C=C\c1nc(O)c([N+](=O)[O-])c(=O)[nH]1,1,-16,4,.,.
CC(c1ccc(O)cc1)(c1ccc(O)cc1)c1ccc(CCBr)cc1,18*,6,-7,.,.
c1ccc(Oc2ccc(-c3ccn[nH]3)cc2)cc1,1,2,-18,0,0
COc1ccc(-c2csc(NC(=O)c3ccccc3NS(=O)(=O)c3ccc(C)cc3)n2)cc1,11,23,-9,6,7
N#C/C(=N\Nc1ccc(Cl)cc1)C(=O)c1ccccc1,7,31*,-3,4,12
COc1ccc(CCCNC(=O)C2Cc3c(-c4cccc(NC(C)=O)c4)ccnc3O2)cc1 (centres undefined),10,-9,18,.,.
CCN(CC)c1ccc(NC(=O)CSc2nc3ccccc3c(=O)n2-c2cc(S(=O)(=O)N(C)C)ccc2C)cc1,-1,24*,-14,0,-1
COC(=O)[C@]12CCCCC=C1N(CCC1=CCCCC1)C(=O)[C@H](CC(=O)N1CCN(C(=O)c3ccco3)CC1)C2,7,-9,4,.,.
O=C(CSc1nnc(Cn2nnc3ccccc32)o1)N(Cc1ccc(F)cc1)c1ccccc1,11,25*,9,0,4
Cc1cc(C)nc(SCC(=O)N/N=C/c2cccc([N+](=O)[O-])c2)n1,0,-11,23,1,0
CCOC(=O)c1ccc(Oc2nc(NC)nc(SC)n2)cc1,0,-13,11,0,0
Cc1c(C(=O)c2ccc(F)cc2F)c2ccccn2c1CCC#N,0,11,-9,.,.
CCCCC[C@@H](C)N1C[C@@H](COCc2ccccc2)Oc2cc(N3CCC[C@@H]3COC)ccc2S1(=O)=O,1,-8,-4,.,.
COc1cccc(NC(=O)Nc2ccc(C)c(Cl)c2)c1,11,18,-6,7,13
CC(C)C[C@H]1CNC(=O)C(=O)N1C[C@@H]1CCCN1C[C@H](Cc1ccc(O)cc1)N1C[C@H](Cc2ccccc2)N(CC2CCCCC2)C(=O)C1=O,1,3,-4,.,.
C=C1C(=O)N(C)CCC1C(CC)C(=O)OC (centres undefined),1,1,1,.,.
CCNC(=O)C1(C)CCCN(C(=O)CCc2cccs2)C1 (centres undefined),0,4,-6,.,.
O=CNCCCc1nc2ccccc2n1Cc1ccccc1,0,36*,-7,0,-1
COc1ccc(CC(=O)Nc2ccccc2-c2ccccc2)cc1OC,5,0,19,.,.
O=C(COC(=O)COc1ccccc1)NCc1ccccc1,19*,5,7,1,1
SMILES,M1 ag parental,CHO-K1 Ca antag,CHO-K1 Ca PAM,TRPML3 ag,TRPN1 ag
COc1c(C)cc(C(O)c2ncc(-c3ccccc3)[nH]2)cc1C (centres undefined),1,-2,3,.,.
CNc1nc(C)nc(-n2nc(C)cc2C)n1,0,3,0,0,4
CN(C)c1ccc(NC(=O)Nc2ccc3snnc3c2)cc1,13,18,2,6,19*
COC(=O)c1cc(-c2ccc(S(=O)(=O)N3CCCC3)cc2)c(C(F)(F)F)s1,0,14,-12,7,-1
COc1ccc(OC)c(NC(=O)Nc2nnc([C@H]3C[C@H](O)[C@@H](CO)O3)s2)c1,0,-7,18,.,.
Cc1ccc(OCCn2c(=O)sc3ccccc32)cc1,0,-4,11,-1,-2
C=C(C)C(=O)Oc1ccc(N=Nc2ccc(C)cc2)ccc1=O,-1,-6,7,.,.
CCCOc1ccc(C(=O)NNC(=S)NC(=O)c2ccco2)cc1,60*,21,-28,41*,44*
N#C/C(=C\c1ccc(O)cc1)C(=O)NCc1cccc(Cl)c1,17*,-10,3,.,.
O=C(Nc1ccc(Br)c2ccccc12)c1ccc2ccccc2c1O,18*,14,-10,5,18
CCOC(=O)[C@]12CCC=C1N(Cc1ccccc1)C(=O)[C@H](CC(=O)N1CCOCC1)C2,1,-7,8,.,.
CC1(C(=O)Nc2ccc3c(c2)OCO3)CCN1Cc1csc2ccccc12 (centres undefined),0,-24,40*,.,.
CCn1c(SCc2cccc(C)c2)nnc1-c1ccc(C)cc1,16*,-3,19,0,5
O=S1(=O)CC(N2CCC(c3ccccc3)CC2)CN1Cc1ccc(F)cc1 (centres undefined),2,13,10,.,.
CC(=O)Nc1ccc(C(=O)N2CCCCC2c2cc(C(=O)NCc3cccnc3)no2)cc1 (centres undefined),1,-7,10,.,.
CCOC(=O)c1c(-c2ccccc2)csc1NC(=O)c1ccc(N2C(=O)CCC2=O)cc1,0,25*,-13,1,2
COc1ccc(Br)c(C(=O)Nc2cccc(Cl)c2Cl)c1,0,31*,-14,-1,-2
COc1cc(CCC(=O)OCC(=O)Nc2sccc2C(N)=O)cc(OC)c1OC,14,39*,-16,.,.
O=C(Nc1ccccc1)OC[C@@H]1C=CS(=O)(=O)N1Cc1ccc(Br)cc1,2,-4,-3,.,.
O=C(N/N=C/c1cc([N+](=O)[O-])c(N2CCOCC2)cc1N1CCOCC1)c1cccnc1,21*,1,17,1,1
CC(C)(C)C(=O)NC(=S)NNC(=O)c1ccc(-c2ccccc2)cc1,107*,95*,-26,117*,197*
COc1cc(-c2csc(C)n2)ccc1O,0,-5,20,0,0
O=C(Nc1nnc(-c2cccs2)o1)c1cccc(C(F)(F)F)c1,32*,5,17,1,21*
O=C(NCCOc1ccccc1)c1ccccc1NC(=O)C1CCCO1 (centres undefined),18*,2,8,1,1
C=CCNc1nc(-c2sc(NC(=O)C(C)(C)C)nc2C)c(-n2cc(-c3ccccc3)nn2)s1,11,-2,12,.,.
Cc1ccc(C(=O)C2C(=O)C3CCC2C3)cc1 (centres undefined),0,1,-9,.,.
COc1cc(C2NC(=S)NC(c3ccccc3)=C2C(C)=O)cc(Cl)c1OCC(=O)O (centres undefined),2,-10,29,0,-1
